Laboratory results from ChEMBL document CHEMBL1148508, “Design and synthesis of phosphotyrosine peptidomimetic prodrugs” (J Med Chem, 2006).

Columns and labels:
Jurkat = assay: Inhibition of NFAT-mediated luciferase gene transcription in human jurkat J77 cell line after 6 hrs; assay type: functional, cell-based
Procedure, shortened: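 Jurkat J77 cells electroporated (300 V, 800 μF) with NFAT-luciferase plasmid (four NFAT sites), grown 24 h in FBS-RPMI. Pretreated 1 h with compound (0.1-1000 μM, DMSO stocks), then stimulated with PMA plus anti-CD3 (2 μg/well) for 6 h. Lysate luciferase read; sigmoidal fit of RLU vs log concentration, IC50 = 50% drop versus DMSO control; mean ± S.E., n = 4.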

[1] = test system: Panel NCI-62 (62 carcinoma cell lines); assay: Antiproliferative activity against human NCI62 cell line after 48 hrs; assay type: functional
Procedure, shortened: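 NCI 60-panel screen (62 cell lines): cells grown 24 h in supplemented RPMI 1640, then exposed to drug 48 h at 5 concentrations, 10^-8 to 10^-4 M. Stopped with cold trichloroacetic acid, fixed, sulforhodamine B stained, bound dye solubilized and absorbance read. Growth inhibition from time-zero, control and treated absorbances; GI50 as mean ± S.D. across 62 lines.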

SMILES | IC50 (Jurkat) | GI50 [1]
CC(NC(=O)Cc1ccc(NP(=O)(OCc2ccc([N+](=O)[O-])o2)N(C)CCCCCl)cc1)c1ccc(OCC2CCCCC2)c(C(N)=O)c1 (stereo not given) | 20 µM | 
CC(NC(=O)c1ccc(NP(=O)(OCc2ccc([N+](=O)[O-])o2)N(C)CCCCCl)cc1)c1ccc(OCC2CCCCC2)c(C(N)=O)c1 (stereo not given) | 16 µM | 18 µM
CC(NC(=O)Cc1ccc(OP(=O)(OCc2ccc([N+](=O)[O-])o2)N(C)CCCCCl)cc1)c1ccc(OCC2CCCCC2)c(C(N)=O)c1 (stereo not given) | 9 µM | 3 µM
CC(NC(=O)c1ccc(OP(=O)(OCc2ccc([N+](=O)[O-])o2)N(C)CCCCCl)cc1)c1ccc(OCC2CCCCC2)c(C(N)=O)c1 (stereo not given) | 31 µM | 12 µM
CC(=O)N[C@@H](Cc1ccc(NP(=O)(OCc2ccc([N+](=O)[O-])o2)N(C)CCCCCl)cc1)C(=O)NC(C)c1ccc(OCC2CCCCC2)c(C(N)=O)c1 (stereo not given in full) | 28 µM | 
CC(=O)N[C@@H](Cc1ccc(OP(=O)(OCc2ccc([N+](=O)[O-])o2)N(C)CCCCCl)cc1)C(=O)NC(C)c1ccc(OCC2CCCCC2)c(C(N)=O)c1 (stereo not given in full) | 21 µM | 6 µM
